# Most compounds without a hit are left out; they make up all but 2.1% or so of the library.
# ASAP1 GAP inh = inhibitors of human ASAP1 ArfGAP activity, primary screen, biochemical, fluorescence polarization; inhibition, % at 16.5 µM; hit rate 0.19% among 360,000; AID 624377, 2012; ASAP1-stimulated ARF1 GTP hydrolysis, GDP FP detection; Arf-GAP with SH3 domain, ANK repeat and PH domain-containing protein 1 (Homo sapiens), …; in the data active = inhibition above about 25%;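 note: 0% = vehicle with enzyme and substrate and 100% = no enzyme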
# Target sequence (Q9ULH1 325-724 limits assumed): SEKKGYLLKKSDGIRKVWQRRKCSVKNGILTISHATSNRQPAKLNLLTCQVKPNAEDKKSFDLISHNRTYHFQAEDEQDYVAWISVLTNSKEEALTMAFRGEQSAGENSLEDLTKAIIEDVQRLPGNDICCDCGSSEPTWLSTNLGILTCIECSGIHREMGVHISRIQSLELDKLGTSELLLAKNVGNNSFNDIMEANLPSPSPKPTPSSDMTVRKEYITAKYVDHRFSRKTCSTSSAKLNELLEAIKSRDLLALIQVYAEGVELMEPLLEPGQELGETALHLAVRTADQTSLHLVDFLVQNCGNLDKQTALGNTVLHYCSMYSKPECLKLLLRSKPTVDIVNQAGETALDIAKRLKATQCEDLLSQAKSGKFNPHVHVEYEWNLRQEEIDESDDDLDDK
# A3A deaminase = APOBEC3A ssDNA deaminase inhibitors, primary screen, selectivity assay for APOBEC3G inhibitor project, biochemical, FAM/TAMRA oligo cleavage fluorescence; inhibition, % at 20 µM; recombinant A3A, FAM/TAMRA ssDNA deamination fluorescence; hit rate 0.41% among 330,000; AID 493011, 2011; DNA dC->dU-editing enzyme APOBEC-3A (Homo sapiens), P31941;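 active = at least 40% inhibition at 20 µM here, with at most 30% in a related deaminase screen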;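 note: plate controls were A3A with DMSO for no effect and wells lacking A3A enzyme for full effect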
# Target sequence (P31941 whole entry, looked up): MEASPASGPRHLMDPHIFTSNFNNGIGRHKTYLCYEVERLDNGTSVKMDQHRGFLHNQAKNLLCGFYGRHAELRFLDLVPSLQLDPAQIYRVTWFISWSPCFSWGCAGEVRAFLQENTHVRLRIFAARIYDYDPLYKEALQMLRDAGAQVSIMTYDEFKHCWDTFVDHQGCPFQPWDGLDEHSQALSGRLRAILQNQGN
# SUMO Mot1 rescue = yeast Mot1-301 growth rescue at high temperature, primary screen, SUMOylation pathway inhibitor project, S. cerevisiae, ATP luminescence, 38.5C. growth rescue, % at 18.8 µM. S. cerevisiae Mot1-301 growth rescue; percent above DMSO median, 100 means doubled. hit rate 1% among 320,000;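 active = every valid replicate shows activation above 250% relative to neutral control wells; inactive = the rest, any valid replicate at or below 250%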;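 note: OY570 slx delta 5 strain wells were the positive control but not used for scaling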
# ARFGAP1 inhibitor = inhibitors of rat ARFGAP1 GAP activity, primary screen, biochemical, fluorescence polarization, GDP tracer | Arfgap1-stimulated ARF1 GTP hydrolysis, GDP FP detection | ADP-ribosylation factor GTPase-activating protein 1 (Rattus norvegicus), Q62848 | hit rate 0.26% among 360,000 | inhibition, % at 16.5 µM;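 active = inhibition above a per-plate limit, mean inhibition of low control wells plus 3 SD, cut at about 25% in these data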;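 note: 0% = DMSO wells with enzyme and 100% = wells lacking Arfgap1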
#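 Material: rat Arfgap1 GAP domain (His6, aa 1-136), purified enzyme. Also added: human ARF1(Δ1-17)-GTP substrate. Compound dosing: 16.5 µM single point, 1.26% DMSO. Timing: enzyme reaction 120 min at 25 °C after 20 min preincubation. Signal: GDP detection by fluorescence polarization. Read-out basis: percent inhibition of GAP-stimulated GDP formation, scaled between DMSO and no-Arfgap1 medians.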
# C2C12 statin = suppressors of statin myotoxicity in C2C12 myotubes, primary screen, cell-based, single point, plate reader | C2C12 myotubes + simvastatin, ATP luminescence, 48 h; scaled: DMSO 0, geranylgeraniol control 100 | rescue of ATP level, % at 7.49 µM | hit rate 0.78% among 330,000 | AID 602340, 2012;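 active = mean ATP rescue above about 67%, or every replicate alone reaching that limit, limit read from the data, passing the limit was not always enough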;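 note: myotubes were challenged with 10 µM simvastatin during compound exposure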
# A3G deaminase = APOBEC3G DNA deaminase inhibitors, primary screen, biochemical, fluorescence, single-stranded DNA substrate, uHTS; DNA dC->dU-editing enzyme APOBEC-3G (Homo sapiens), Q9HC16; recombinant A3G, ssDNA deamination FAM/TAMRA fluorescence; inhibition, % at 20 µM; hit rate 0.28% among 330,000; AID 493012, 2011;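 active = inhibition of at least 40% at 20 µM, with no more than 30% in the related APOBEC3A deaminase screen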;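 note: plate controls were DMSO wells with A3G for no effect and wells lacking A3G enzyme for full effect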
# Active calls of the source: *; nt = no result given.
SMILES,ASAP1 GAP inh,A3A deaminase,SUMO Mot1 rescue,ARFGAP1 inhibitor,C2C12 statin,A3G deaminase
Cc1ccc(-c2ccc3c(c2)O[C@@H](CN(C)Cc2ccc(F)cc2)[C@H](C)CN([C@@H](C)CO)S3(=O)=O)cc1,nt,nt,nt,nt,-157,nt
Cc1nn(-c2ccccn2)c2c1-c1nc(N)ncc1CC2,1,2,-10,3,115*,1
CO[C@H]1CN(C)C(=O)c2ccc(NS(=O)(=O)c3cn(C)cn3)cc2OC[C@@H](C)N(CC2CC2)C[C@@H]1C,nt,nt,nt,nt,-4,nt
O=C(CC1CC1)Nc1ccc2c(c1)[C@H]1C[C@@H](CC(=O)N3CCOCC3)O[C@H](CO)[C@H]1O2,nt,nt,nt,nt,-2,nt
CCC(C)NC(=O)c1cn(CC)c2cc(N3CCN(C)CC3)c(F)cc2c1=O (stereo not given),3,-5,1,3,nt,-10
CCCCCCOC(=O)CCc1c(C)nc(N)[nH]c1=O,-12,-3,-9,-11,98*,-4
CN1CCc2c(sc3c2c(=O)n(-c2cccc(Cl)c2)c2nncn32)C1,7,-1,-2,9,10,-2
O=C(NCC(=O)N(c1ccc2c(c1)OCO2)C(C(=O)NC1CCCC1)c1ccncc1)c1ccco1 (stereo not given),-14,21,-9,6,66*,-2
CCOc1ccc(N2C(=O)CC(Sc3nc(C)cc(C)n3)C2=O)cc1 (stereo not given),6,3,-3,14,-25,-1
COc1ccc(NC(=O)Nc2ccc3c(c2)C(=O)N([C@H](C)CO)C[C@H](C)[C@H](CN(C)C(=O)C2CCCCC2)OCCCC[C@H](C)O3)cc1,nt,nt,nt,nt,71*,nt
CN(C)c1ccc(C=C2C(=O)OC(C)(C(C)(C)C)OC2=O)cc1 (stereo not given),7,-3,311*,9,0,-6
CCOc1ccccc1CN1CCNC(=O)C1CC(=O)NCc1cc(C)n(C)n1 (stereo not given),5,8,2,12,1,-2
COCCN(C(=O)COC(=O)CSc1ccccc1)c1c(N)n(Cc2ccccc2)c(=O)[nH]c1=O,-6,2,356*,-7,nt,-9
Cn1c(=N)c(S(=O)(=O)c2ccccc2)cc2c(=O)n3ccccc3nc21,-10,-3,311*,-5,-3,-4
CCN(CC)CCNC(=O)c1cc2c(-c3cccc(OC)c3)nn(C)c2s1,11,5,-2,6,nt,-7
CC(C)NC(=O)Nc1ccc2c(c1)C(=O)N([C@H](C)CO)C[C@H](C)[C@@H](CN(C)Cc1ccc(-c3ccccc3)cc1)O2,nt,nt,nt,nt,-9,nt
C[C@@H]1CN([C@@H](C)CO)C(=O)Cc2cc(NC(=O)Cn3cnnn3)ccc2O[C@H]1CN(C)S(=O)(=O)c1ccc(F)cc1,nt,nt,nt,nt,37,nt
O=C(Nc1ccc2ccccc2c1)c1ccccc1Cl,14,nt,nt,4,-27,nt
Nc1nc(-c2ccco2)nn1C(=O)CCc1ccccc1,4,-1,-9,9,113*,1
CCN1C(=O)/C(=C2/C=Cc3ccccc3N2C)OC1=S,1,1,-6,1,118*,1
CC(C)C(NC(=O)/C=C/c1ccc(F)cc1)C(C)C,-4,1,288*,-1,6,-2
Cc1cccn2c(=O)c3cc(C(=O)NCc4ccco4)c(=N)n(C(C)C)c3nc12,-7,9,2,-10,-13,6
Cc1ccc2cc(CN(Cc3ccco3)C(=O)c3ccccc3)c(=O)[nH]c2c1C,7,3,-9,-3,137*,1
CN(C)c1ccc(CC2C(=O)Nc3ccccc32)cc1 (stereo not given),6,-5,-14,-6,nt,45*
CCOc1ccc(CCNC(=O)C2CCCN(c3ncnc4c3nc3n4CCCCC3)C2)cc1 (stereo not given),-7,-4,-8,-6,76*,-9
SMILES,ASAP1 GAP inh,A3A deaminase,SUMO Mot1 rescue,ARFGAP1 inhibitor,C2C12 statin,A3G deaminase
CCCC(CCC)C(=O)OC1C[C@H]2CC[C@@H](C1)[N+]2(C)C (stereo not given in full),6,0,23,5,5,-1
Cc1ccc(Nc2nc(N)nc(CN3CCCCCC3)n2)cc1,-9,3,-9,-1,1,-5
CC(C)CC(NC(=O)C1CCC(C)CC1)C(=O)Nc1cccnc1 (stereo not given),8,0,8,-15,108*,-1
Cc1ccc(-c2cc(C(F)F)n3ncc(C(=O)Nc4c(C)nn(Cc5ccccc5Cl)c4C)c3n2)cc1,3,-2,0,-6,80*,-5
CCCCC(=O)Nc1ccc(Br)cn1,0,-5,2,1,-4,-6
Cc1ccc(NC(=O)C(c2ccccc2)N2CCN(CC(=O)NC3CC3)CC2)cc1Cl (stereo not given),-7,16,-12,5,-14,-6
CCOC(=O)c1cnn(-c2ccccc2)c1-n1cccc1,1,-2,19,8,107*,-2
CCOC(=O)c1c(C)sc2c1N(C(=O)CN(CC)CC)c1cc(Cl)ccc1S2,3,2,-12,-13,115*,-4
COc1ccc(-c2nc(C#N)c(NCCCN(C)C)o2)cc1OC,15,3,306*,2,16,1
CCCNC(=O)c1c(N)n(-c2cccc(OC)c2)c2nc3ccccc3nc12,-2,-5,55,-14,106*,-6
O=C(C[C@H]1C[C@@H]2c3cc(NC(=O)c4cccnc4)ccc3O[C@@H]2[C@H](CO)O1)NCc1cccc(F)c1,nt,nt,nt,nt,4,nt
C[C@H](CO)N1C[C@H](C)[C@@H](CN(C)S(=O)(=O)c2ccc(F)cc2)Oc2ccc(NC(=O)C3CC3)cc2CC1=O,nt,nt,nt,nt,9,nt
C/C=C/c1cnc2c(c1)C(=O)N([C@@H](C)CO)C[C@H](C)[C@H](CN(C)S(=O)(=O)c1ccccc1)O2,nt,nt,nt,nt,26,nt
O=C(N/N=C/c1cc(Br)ccc1O)c1ccncc1,1,6,4,9,15,-1
Cc1cc(C)n(C(=O)c2ccc(S(=O)(=O)NCC3CCCO3)cc2)n1 (stereo not given),-4,-3,-18,0,112*,-8
COc1cc(C=O)ccc1Oc1nc(Nc2ccc(F)cc2F)nc(N2CCOCC2)n1,0,-2,334*,-8,nt,-4
CC(=O)Nc1ccc2c(c1)C(=O)N(c1ccc(C)cc1)C2=O,-6,1,-20,-7,77*,-2

# Screening data from PubChem BioAssay.
